High-throughput results: PubChem, several laboratories
UBC13 polyUb: inhibitors of human UBC13 polyubiquitin chain formation; P61088; TR-FRET; inhibition, % at 20 µM; 0.47% of 330,000 active; AID 485273; in the data active = inhibition above about 45%, passing the limit was not always enough
Target sequence (P61088 whole entry, looked up): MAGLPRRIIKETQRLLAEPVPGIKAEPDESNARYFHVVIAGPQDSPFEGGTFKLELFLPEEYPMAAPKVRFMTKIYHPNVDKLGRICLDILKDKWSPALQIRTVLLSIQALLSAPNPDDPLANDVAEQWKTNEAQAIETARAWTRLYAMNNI
MPTP block: blocks calcium-induced mitochondrial swelling; isolated mouse mitochondria, Ca2+ swelling absorbance, 30 min; 1.4% of 360,000 active; inhibition, % at 10 µM;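 active = inhibition of 50% or more, scaled per plate between neutral and stimulator controls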;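 also: 0% = DMSO wells given calcium and 100% = 1 mM EGTA wells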
hiPSC survival: enhancers of human iPSC single-cell survival | hiPSC single-cell survival, ATPlite luminescence; 100% = ROCK inhibitor wells, 0% = DMSO | survival enhancement, % at 20 µM | 0.044% of 360,000 active; in the data active = survival enhancement above about 18%;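 also: cells exposed to compounds for 16 hours before the ATP read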
beta cell repl: MIN6 beta-cell proliferation induction. MIN6 cells proliferation, ATPlite luminescence, 48 h; cells starved in 0.2% serum; 100% = growth in 10% serum. proliferation, % at 10 µM. 0.29% of 330,000 active;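 active = compounds whose signal lies at least 3.5 SD above the mean of all wells on their plate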;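 also: 0% = DMSO-treated cells in low-serum medium and 100% = 10% serum control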
Apaf1 inhib: blocks human Apaf-1 apoptosome activity. O14727. AID 489030. reconstituted apoptosome caspase-3 activity, DEVD-Rh110 fluorescence. inhibition, % at 20 µM. 0.71% of 330,000 active; active = inhibition of at least 40% at 20 µM;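 also: plate controls were DMSO wells for no effect and DEVD-CHO caspase inhibitor wells for full effect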
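Assay system – apoptosome proteins · Medium – Hepes buffer, pH 7.5 · Also added – cytochrome c with DEVD-Rh110 · Timing – 30 min compound preincubation, 50 min activation, room temperature · Detection – Rh110 fluorescence, excitation 480 nm, emission 540 nm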
Granule exo inh: lytic granule exocytosis inhibition; TALL-104 LAMP-1 surface exposure, flow cytometry; cells stimulated with thapsigargin and PMA; inhibition, % at 10 µM; 0.66% of 360,000 active; AID 651702;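 active = inhibition above about 55%, limit read from the data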
MPTP counter: membrane potential counter-screen of mitochondrial pore inhibitors; AID 624504; 78% of 5,000 active; inhibition, % at 10 µM; isolated mitochondria, Rhodamine 123 fluorescence; shares compounds with MPTP block; in the data active = inhibition above about 22%;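 also: 0% = DMSO vehicle and 100% = positive control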
* hit, by the source's call. Rows were chosen to be rich in hits. Some 3% of all compounds tested hit in one or more screens of this group.

Screening O=C(Nc1ccc(Cl)cc1Cl)NC1CCN(S(=O)(=O)c2ccc(F)cc2)CC1 returned UBC13 polyUb -10, MPTP block 96*, hiPSC survival 0, beta cell repl -6, Apaf1 inhib 11, Granule exo inh 11 and MPTP counter 89*.
Screening CC(CCc1ccccc1)NC(=O)CCNS(=O)(=O)c1ccccc1C(F)(F)F (stereo not drawn) returned UBC13 polyUb 12, MPTP block 1, hiPSC survival 0, beta cell repl -5, Apaf1 inhib -3 and Granule exo inh -3.
For O=C(Nc1ccccc1)Nc1ccc(Cl)nc1Cl the results were UBC13 polyUb 3, MPTP block 73*, hiPSC survival 1, beta cell repl -4, Apaf1 inhib 0, Granule exo inh -3 and MPTP counter 88*.
`COc1ccc(C(=O)c2c(-c3ccsc3)oc3ccc(-c4ccc(OC)cc4)cc23)cc1` gave UBC13 polyUb 6, beta cell repl -6 and Apaf1 inhib -7.
Screening CCN1CCc2c(sc(NC(=O)Nc3ccc(Cl)c(Cl)c3)c2C(N)=O)C1 returned MPTP block 55*, hiPSC survival 5, Granule exo inh 9 and MPTP counter 51*.
For Cc1ccc(O)c(N)c1 the results were UBC13 polyUb -14, MPTP block 2, hiPSC survival -1, beta cell repl -6, Apaf1 inhib 1 and Granule exo inh 0.
COC(=O)c1ccc(OC(=O)CS(=O)c2ccccc2[N+](=O)[O-])cc1 (stereo not drawn) was read as UBC13 polyUb 10, MPTP block 1, hiPSC survival -1, beta cell repl 2, Apaf1 inhib 5 and Granule exo inh -3.
For Cc1snc(S(=O)(=O)/C(C#N)=N\Nc2ccccc2)c1C#N the results were UBC13 polyUb -15, MPTP block -20, hiPSC survival -1, beta cell repl -2, Apaf1 inhib 9 and Granule exo inh 5.
`CCN(CC)C(=S)Nc1ccc(Cl)c(Cl)c1` gave UBC13 polyUb 7, MPTP block 71*, hiPSC survival -2, beta cell repl -1, Apaf1 inhib 0, Granule exo inh -2 and MPTP counter 59*.
For N#Cc1ccc(OCC(=O)Nc2ccncc2)cc1 the results were UBC13 polyUb 2, MPTP block -1, hiPSC survival 0, beta cell repl 0, Apaf1 inhib 0 and Granule exo inh 6.
For CCCOc1ccc(/C=C/C(=O)Nc2ccc([N+](=O)[O-])cc2)cc1 the results were UBC13 polyUb -19, MPTP block 82*, hiPSC survival -3, beta cell repl -3, Apaf1 inhib 21, Granule exo inh 6 and MPTP counter 86*.
CCN1CCN(c2nc(N)c([N+](=O)[O-])c(Nc3cccc(C)c3)n2)CC1 was read as UBC13 polyUb 1, MPTP block 0, hiPSC survival 0, beta cell repl -5, Apaf1 inhib 17 and Granule exo inh -6.
`CCCCN(C(=O)CCC(=O)Nc1cc(C)on1)C(C(=O)NC(C)(C)C)c1ccccc1Cl` (stereo not drawn) gave UBC13 polyUb -2, MPTP block 0, hiPSC survival 0, beta cell repl -1, Apaf1 inhib 11 and Granule exo inh 14.
Screening CNc1ccc(Br)cc(C(=O)/C=C/c2ccc(OC)cc2OC)c1=O returned UBC13 polyUb -18, MPTP block 5, hiPSC survival -1, beta cell repl -5, Apaf1 inhib 22 and Granule exo inh -2.
Screening Oc1ccc(Cl)cc1CNc1ccc(Br)cn1 returned UBC13 polyUb 5, MPTP block 58*, hiPSC survival 0, beta cell repl -5, Apaf1 inhib -3, Granule exo inh 0 and MPTP counter 62*.
`CCOc1ccccc1OCCC(=O)Nc1ccc(F)c(Cl)c1` gave UBC13 polyUb 22, MPTP block 2, hiPSC survival -2, beta cell repl -1, Apaf1 inhib 1 and Granule exo inh 7.
`O=C(CCc1nc(-c2ccccc2F)no1)Nc1ccc(Oc2ccccc2)cc1` gave UBC13 polyUb 33, MPTP block 107*, hiPSC survival 0, beta cell repl -4, Apaf1 inhib 8, Granule exo inh 4 and MPTP counter 94*.
